ChEMBL document CHEMBL4400556, “β-Lactones: A Novel Class of Ca2+-Independent Phospholipase A2 (Group VIA iPLA2) Inhibitors with the Ability To Inhibit β-Cell Apoptosis” (J Med Chem, 2019)
pIC50: −log10 of the molar value. Calls of active or inactive are those of the source. The rule behind the calls is not given here.

Experiments:
[1] = target: T1, Cytosolic phospholipase A2 (Homo sapiens) (UniProt P47712); experiment: Inhibition of human recombinant G4A cPLA2 at 0.091 mole fraction using arachidonyl-1-14C PAPC , PAPC and PIP2 incubated for 30 mins by HPLC-MS analysis based radioactivity-based group specific mixed micelle assay
T1 sequence (whole entry): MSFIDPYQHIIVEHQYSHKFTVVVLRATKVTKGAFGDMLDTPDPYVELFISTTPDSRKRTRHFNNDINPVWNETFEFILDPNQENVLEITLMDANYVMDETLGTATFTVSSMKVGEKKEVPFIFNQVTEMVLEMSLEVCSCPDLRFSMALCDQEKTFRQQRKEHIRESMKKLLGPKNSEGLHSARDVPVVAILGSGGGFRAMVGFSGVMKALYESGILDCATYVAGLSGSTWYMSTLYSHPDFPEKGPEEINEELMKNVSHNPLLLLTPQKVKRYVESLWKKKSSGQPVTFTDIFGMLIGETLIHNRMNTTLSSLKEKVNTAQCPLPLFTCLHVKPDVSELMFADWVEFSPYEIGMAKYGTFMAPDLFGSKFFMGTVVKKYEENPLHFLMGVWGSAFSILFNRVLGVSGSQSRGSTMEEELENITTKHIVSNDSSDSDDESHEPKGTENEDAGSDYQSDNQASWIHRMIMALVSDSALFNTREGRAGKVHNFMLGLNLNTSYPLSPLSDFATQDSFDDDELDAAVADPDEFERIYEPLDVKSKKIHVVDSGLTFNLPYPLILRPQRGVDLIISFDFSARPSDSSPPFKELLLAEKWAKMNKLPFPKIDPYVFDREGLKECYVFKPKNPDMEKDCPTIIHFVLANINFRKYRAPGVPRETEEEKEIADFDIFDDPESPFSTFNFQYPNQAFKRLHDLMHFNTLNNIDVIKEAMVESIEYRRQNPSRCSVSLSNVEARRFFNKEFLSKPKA
In short: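 Human recombinant GIVA cPLA2, radioactivity mixed-micelle assay. Substrate: 400 μM Triton X-100, 95.3 μM PAPC, 1.7 μM arachidonyl-1-14C PAPC, 3 μM PIP2. Buffer: 100 mM HEPES pH 7.5, 90 μM CaCl2, 2 mM DTT, 0.1 mg/ml BSA. Screened at 0.091 mole fraction from DMSO stock. XI(50) fitted from % inhibition vs log mole fraction.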

[2] = target: T2, 85/88 kDa calcium-independent phospholipase A2 (Homo sapiens) (UniProt O60733); experiment: Inhibition of human recombinant G6A iPLA2 at 0.091 mole fraction using arachidonyl-1-14C PAPC and PAPC incubated for 30 mins by HPLC-MS analysis based radioactivity-based group specific mixed micelle assay relative to control
T2 sequence (whole entry): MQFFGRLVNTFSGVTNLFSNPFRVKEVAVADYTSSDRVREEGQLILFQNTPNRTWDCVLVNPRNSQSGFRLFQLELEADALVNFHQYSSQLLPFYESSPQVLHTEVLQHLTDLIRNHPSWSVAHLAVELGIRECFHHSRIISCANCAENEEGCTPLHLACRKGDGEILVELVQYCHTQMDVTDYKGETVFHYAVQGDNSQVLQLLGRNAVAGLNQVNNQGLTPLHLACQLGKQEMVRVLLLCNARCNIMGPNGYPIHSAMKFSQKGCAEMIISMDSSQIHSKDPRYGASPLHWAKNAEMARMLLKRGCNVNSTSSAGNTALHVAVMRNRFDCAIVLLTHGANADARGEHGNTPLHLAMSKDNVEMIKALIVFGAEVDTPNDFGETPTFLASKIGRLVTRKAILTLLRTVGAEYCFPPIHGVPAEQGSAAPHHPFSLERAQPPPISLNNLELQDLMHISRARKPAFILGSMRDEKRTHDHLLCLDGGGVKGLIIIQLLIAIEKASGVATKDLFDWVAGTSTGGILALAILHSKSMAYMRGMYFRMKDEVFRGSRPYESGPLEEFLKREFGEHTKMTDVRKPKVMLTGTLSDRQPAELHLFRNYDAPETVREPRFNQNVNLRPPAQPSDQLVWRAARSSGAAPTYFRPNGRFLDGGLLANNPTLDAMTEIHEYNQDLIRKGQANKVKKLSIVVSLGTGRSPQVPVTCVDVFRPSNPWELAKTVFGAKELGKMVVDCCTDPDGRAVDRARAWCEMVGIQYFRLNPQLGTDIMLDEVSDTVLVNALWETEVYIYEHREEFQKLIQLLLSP
In short: (§1)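 Human recombinant GVIA iPLA2, radioactivity mixed-micelle assay. Substrate: 400 μM Triton X-100, 98.3 μM PAPC, 1.7 μM arachidonyl-1-14C PAPC. Buffer: 100 mM HEPES pH 7.5, 2 mM ATP, 4 mM DTT. Screened at 0.091 mole fraction from DMSO.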

[3] = target: T3, 85/88 kDa calcium-independent phospholipase A2 (Homo sapiens, UniProt O60733); experiment: (§2) Inhibition of human recombinant G6A iPLA2 using arachidonyl-1-14C PAPC and PAPC incubated for 30 mins by HPLC-MS analysis based radioactivity-based group specific mixed micelle assay; in short: as §1
T3 sequence (O60733 whole entry): T2 sequence (whole entry)

[4] = target: T2, 85/88 kDa calcium-independent phospholipase A2 (Homo sapiens); experiment: as §2; in short: as §1
Homo sapiens [5] = organism: Homo sapiens; experiment: Inhibition of human recombinant G5 sPLA2 at 0.091 mole fraction using arachidonyl-1-14C PAPC and PAPC by HPLC-MS analysis based radioactivity-based group specific mixed micelle assay relative to control
In short: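 Human recombinant GV sPLA2, radioactivity mixed-micelle assay. Substrate: 400 μM Triton X-100, 98.3 μM PAPC, 1.7 μM arachidonyl-1-14C PAPC. Buffer: 50 mM Tris-HCl pH 8.0, 5 mM CaCl2. Compound added from DMSO at 0.091 mole fraction; percent inhibition measured.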

INS1 [6] = experiment: Inhibition of IL-1beta/IFNgamma-induced apoptosis in rat INS-1 cells at 10 uM after 16 hrs by DAPI-based TUNEL assay; assay type: functional; conditions: INS1, 16 h
In short: (§3)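 INS-1 cells exposed 16 h to IL-1β (100 U/mL) plus IFNγ (300 U/mL), with or without compound (0.10–10 μM) or DMSO vehicle (1 μL/mL). Apoptosis read by TUNEL (green) over total DAPI-stained nuclei, 6 fields per slide. The 6-field mean per slide is one replicate (n=3–12). Results given as mean ± SEM percent apoptotic cells.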

Homo sapiens [7] = organism: Homo sapiens; experiment: Selectivity index, ratio of IC50 for inhibition of human recombinant G4A cPLA2 to IC50 for inhibition of human recombinant G6A iPLA2
INS1 [8] = experiment: Inhibition of IL-1beta/IFNgamma-induced apoptosis in rat INS-1 cells at 0.1 uM after 16 hrs by DAPI-based TUNEL assay; assay type: functional, cell-based; in short: as §3
INS1 [9] = experiment: Inhibition of IL-1beta/IFNgamma-induced apoptosis in rat INS-1 cells at 1 uM after 16 hrs by DAPI-based TUNEL assay; assay type: functional; conditions: INS1, 16 h; in short: as §3
INS1 [10] = experiment: Cytotoxicity against rat INS-1 cells assessed as cell death at 10 uM after 16 hrs by TUNNEL assay (reference value: 7.06 +/- 0.36%); assay type: cell-based; conditions: ins1, 16 h
INS1 [11] = experiment: Inhibition of IL-1beta/IFNgamma-induced apoptosis in rat INS-1 cells at 0.1 to 10 uM after 16 hrs by DAPI-based TUNEL assay

Structure (SMILES)	inhibition [1]	inhibition [2]	XI50 (mole fraction) [4]	inhibition (Homo sapiens [5])	also measured
CCC[C@@H]1OC(=O)[C@@H]1CCCCc1ccccc1 (racemic)	94%	99%	0.007	34%	pIC50 [3]: 5.46
CCCCCCC1OC(=O)C1CCCc1ccccc1 (centres undefined)	91%	89%		47%	
CCCC1OC(=O)C1CCCCc1ccc2ccccc2c1 (centres undefined)	71%	97%			
CCCC1OC(=O)C1CCCc1ccccc1 (centres undefined)	81%	96%			
O=C(CCCCc1ccccc1)C(F)(F)C(F)(F)F				28%	
CCC[C@H]1OC(=O)[C@@H]1CCCCc1ccc2ccccc2c1 (racemic)	59%	99%	9e-05	29%	
CCC[C@@H]1OC(=O)[C@@H]1CCCc1ccccc1 (racemic)	97%	92%		< 25%	
COc1ccc(CCSCC(=O)c2noc(C(C)(C)C)n2)cc1			0.0057	38%	
CCC[C@H]1OC(=O)[C@@H]1CCCc1ccc2ccccc2c1 (racemic)	73%	98%	0.0003	30%	
CCCC1OC(=O)C1CCCc1ccc2ccccc2c1 (centres undefined)	77%	98%			
CCC1OC(=O)C1CCCc1ccc2ccccc2c1 (centres undefined)	85%	93%		29%	
CCCCCCC1OC(=O)C1CCCc1ccc2ccccc2c1 (centres undefined)	54%	59%		40%	
CCC[C@H]1OC(=O)[C@@H]1CCCc1ccccc1 (racemic)	90%	99%	0.00019	25%	
CCC[C@@H]1OC(=O)[C@@H]1CCCCc1ccc2ccccc2c1 (racemic)	72%	95%	0.0021	< 25%	
O=C(CCCCc1ccc2ccccc2c1)C(F)(F)F				37%	
CCCC1OC(=O)C1CCCCc1ccccc1 (centres undefined)	84%	100%			

Continued, in another order:

inhibition [1]	inhibition [2]	XI50 (mole fraction) [4]	inhibition (Homo sapiens [5])	Structure (SMILES)	also measured
88%	100%	2.1e-06	25%	CCC[C@H]1OC(=O)[C@@H]1CCCCc1ccccc1 (racemic)	inhibition at 10 µM (INS1 [6]): 41%; Ratio IC50 (Homo sapiens [7]): 22000; pIC50 [3]: 9.00; inhibition (INS1 [8]): inactive; inhibition at 1 µM (INS1 [9]): 28%; Activity (INS1 [10]): 9.51%; inhibition (INS1 [11]): Dose-dependent effect
85%	93%		29%	CC(C)C1OC(=O)C1CCCc1ccccc1 (centres undefined)	
			33%	COc1ccc(CCCCC(=O)C(F)(F)C(F)(F)F)cc1	
85%	89%		26%	CC1OC(=O)C1CCCc1ccc2ccccc2c1 (centres undefined)	
89%	81%		27%	CCC[C@@H]1OC(=O)[C@@H]1CCCc1ccc2ccccc2c1 (racemic)	
85%	99%	0.00019	26%	CCC[C@H]1OC(=O)[C@@H]1CCCc1ccc(OC)cc1 (racemic)	
58%	78%		40%	CCCCCCC1OC(=O)C1CCCc1ccc(-c2ccccc2)cc1 (centres undefined)	
95%	85%	0.038	29%	CCC[C@@H]1OC(=O)[C@@H]1CCCc1ccc(OC)cc1 (racemic)	
76%	96%			CCCC1OC(=O)C1CCCc1ccc(OC)cc1 (centres undefined)	
